In ChEMBL document CHEMBL1122419, “alpha-Adrenergic activities of some substituted 2-(aminomethyl)imidazolines” (J Med Chem, 1983) one finds pA2, Ki and EC50 data, which are given here for eight molecules.

For the first assay, the target named is Adrenergic receptor alpha-2 (Rattus norvegicus) (UniProt P22086+P19328+P22909). As to the kind of experiment: Clonidine antagonistic activity against alpha-2 adrenergic receptor in isolated, field -simulated vas deferens from rats. Type of assay: functional. An outline of the steps: (§1)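 Field-stimulated vas deferens from Sprague-Dawley rats (250-350 g). pA2 estimated from one or two test-compound concentrations, with at least three tissues per concentration. Agonist challenged was clonidine for α2 and methoxamine for α1.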
In turn, `Cc1ccc(N(CC2=NCCN2)c2cccc(O)c2)cc1` displayed a pA2 of 7.8.
In turn, `Cc1ccc(N(CC2=NCCN2)C2CCCCC2)cc1` gave a pA2 of 6.5.
As to `CCN(CC1=NCCN1)c1ccc(C)cc1`, the pA2 was 7.1.
Take `Cc1ccc(N(CC2=NCCN2)c2ccccc2)cc1`: the pA2 is 7.5.
In turn, `Cc1ccc(NCC2=NCCN2)cc1` came in with a pA2 of 5.6.
Regarding `Cc1ccc(N(C)CC2=NCCN2)cc1`, the pA2 is 7.

In the next assay the target is T1, Adrenergic receptor alpha-1 (Rattus norvegicus, UniProt P15823+P23944+P43140).
T1 sequence (P15823 whole entry): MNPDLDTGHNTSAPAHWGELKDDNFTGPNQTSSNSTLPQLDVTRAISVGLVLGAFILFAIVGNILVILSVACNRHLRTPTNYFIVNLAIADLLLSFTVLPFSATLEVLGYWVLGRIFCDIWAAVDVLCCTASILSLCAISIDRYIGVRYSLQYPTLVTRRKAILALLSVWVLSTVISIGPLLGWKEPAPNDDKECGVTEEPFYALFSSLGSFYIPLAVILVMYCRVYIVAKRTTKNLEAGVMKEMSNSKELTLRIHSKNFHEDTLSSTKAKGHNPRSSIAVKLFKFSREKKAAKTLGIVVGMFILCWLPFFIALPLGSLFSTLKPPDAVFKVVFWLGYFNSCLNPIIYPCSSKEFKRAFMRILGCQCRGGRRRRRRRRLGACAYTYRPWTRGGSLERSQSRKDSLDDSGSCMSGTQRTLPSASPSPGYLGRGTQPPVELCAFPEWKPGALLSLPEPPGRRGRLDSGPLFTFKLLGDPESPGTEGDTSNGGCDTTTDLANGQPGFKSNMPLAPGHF
T1 sequence (P23944 whole entry): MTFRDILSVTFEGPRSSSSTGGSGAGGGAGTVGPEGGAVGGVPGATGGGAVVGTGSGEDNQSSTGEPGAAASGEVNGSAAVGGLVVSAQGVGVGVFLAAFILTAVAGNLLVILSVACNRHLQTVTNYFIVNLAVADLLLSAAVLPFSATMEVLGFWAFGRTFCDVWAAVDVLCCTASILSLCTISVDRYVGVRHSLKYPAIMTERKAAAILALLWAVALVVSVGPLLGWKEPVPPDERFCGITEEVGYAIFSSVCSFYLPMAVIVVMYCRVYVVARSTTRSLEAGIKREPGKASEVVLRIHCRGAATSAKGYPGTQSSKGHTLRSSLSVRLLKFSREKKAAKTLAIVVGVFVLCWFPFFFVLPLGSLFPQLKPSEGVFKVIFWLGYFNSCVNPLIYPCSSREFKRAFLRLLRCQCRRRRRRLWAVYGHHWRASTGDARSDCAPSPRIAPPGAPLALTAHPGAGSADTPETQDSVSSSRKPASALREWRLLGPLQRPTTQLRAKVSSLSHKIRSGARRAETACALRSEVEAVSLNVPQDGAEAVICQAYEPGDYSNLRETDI
T1 sequence (P43140 whole entry): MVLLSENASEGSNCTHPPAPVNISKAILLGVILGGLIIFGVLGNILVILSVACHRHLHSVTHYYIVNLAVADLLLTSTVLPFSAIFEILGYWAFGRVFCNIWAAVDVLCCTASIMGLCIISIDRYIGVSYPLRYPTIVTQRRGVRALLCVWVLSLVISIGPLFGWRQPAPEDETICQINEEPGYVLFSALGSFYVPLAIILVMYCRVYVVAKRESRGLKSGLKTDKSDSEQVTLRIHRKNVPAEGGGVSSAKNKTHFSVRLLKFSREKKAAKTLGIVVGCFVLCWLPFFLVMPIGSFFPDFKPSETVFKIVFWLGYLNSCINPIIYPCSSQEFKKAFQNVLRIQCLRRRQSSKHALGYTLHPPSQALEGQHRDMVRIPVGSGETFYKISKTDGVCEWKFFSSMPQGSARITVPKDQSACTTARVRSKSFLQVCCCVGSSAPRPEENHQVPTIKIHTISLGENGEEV
As to the kind of experiment: Methoxamine antagonistic activity against alpha-1 adrenergic receptor in isolated, field -simulated vas deferens from rats. Format: functional, tissue-based. In a few lines: as §1
With `Cc1ccc(N(CC2=NCCN2)C2CCCCC2)cc1`, the pA2 is 6.
On the same count and under the same terms, the result for `Cc1ccc(N(CC2=NCCN2)c2ccccc2)cc1` reads 7.6.

The next assay deals with T2, Alpha-2A adrenergic receptor (Bos taurus, UniProt Q28838).
T2 sequence (Q28838 whole entry): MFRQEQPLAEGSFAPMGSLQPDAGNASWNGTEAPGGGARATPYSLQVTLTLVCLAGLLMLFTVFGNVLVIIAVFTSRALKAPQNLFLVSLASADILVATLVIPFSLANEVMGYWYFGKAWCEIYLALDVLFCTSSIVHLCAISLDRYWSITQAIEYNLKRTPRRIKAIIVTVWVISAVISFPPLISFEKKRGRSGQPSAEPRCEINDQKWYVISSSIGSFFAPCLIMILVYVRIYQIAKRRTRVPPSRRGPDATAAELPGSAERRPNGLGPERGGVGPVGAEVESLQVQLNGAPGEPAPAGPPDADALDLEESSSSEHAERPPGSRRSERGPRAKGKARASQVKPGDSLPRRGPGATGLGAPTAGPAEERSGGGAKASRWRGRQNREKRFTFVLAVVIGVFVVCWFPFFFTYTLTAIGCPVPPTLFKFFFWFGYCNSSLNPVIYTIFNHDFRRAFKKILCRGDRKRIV
As to the kind of experiment: Binding affinity against alpha-2 adrenergic receptor from calf cerebral cortex, using [3H]clonidine as the radioligand. Type of assay: tissue-based.
`Cc1ccc(N(CC2=NCCN2)C2CCCCC2)cc1` returned a Ki of 70 nM.
`CCN(CC1=NCCN1)c1ccc(C)cc1` displayed an inhibition constant Ki of 14 nM.
Molecule `Oc1cccc(NCC2=NCCN2)c1` came in with a Ki of 7.1 nM.
On the same count and under the same terms, next, `Cc1ccc(NCC2=NCCN2)cc1`: 14 nM; `Cc1ccc(N(C)CC2=NCCN2)cc1`: 3.3 nM.

Another assay has as its target T3, Adrenergic receptor alpha-2 (Rattus norvegicus, UniProt P22086+P19328+P22909).
T3 sequence (P22086 whole entry): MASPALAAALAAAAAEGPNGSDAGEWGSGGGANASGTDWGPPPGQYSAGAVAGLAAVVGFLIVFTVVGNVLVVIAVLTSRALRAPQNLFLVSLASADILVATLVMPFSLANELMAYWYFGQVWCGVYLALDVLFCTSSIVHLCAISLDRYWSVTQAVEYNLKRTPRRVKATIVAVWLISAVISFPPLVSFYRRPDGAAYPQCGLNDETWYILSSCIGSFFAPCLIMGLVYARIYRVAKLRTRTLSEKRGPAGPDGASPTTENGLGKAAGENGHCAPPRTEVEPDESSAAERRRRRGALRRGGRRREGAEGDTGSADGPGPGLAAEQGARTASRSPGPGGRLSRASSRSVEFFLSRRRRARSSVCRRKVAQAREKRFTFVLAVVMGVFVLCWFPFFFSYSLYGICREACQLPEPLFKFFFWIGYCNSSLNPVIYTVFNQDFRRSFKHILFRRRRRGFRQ
T3 sequence (P19328 whole entry): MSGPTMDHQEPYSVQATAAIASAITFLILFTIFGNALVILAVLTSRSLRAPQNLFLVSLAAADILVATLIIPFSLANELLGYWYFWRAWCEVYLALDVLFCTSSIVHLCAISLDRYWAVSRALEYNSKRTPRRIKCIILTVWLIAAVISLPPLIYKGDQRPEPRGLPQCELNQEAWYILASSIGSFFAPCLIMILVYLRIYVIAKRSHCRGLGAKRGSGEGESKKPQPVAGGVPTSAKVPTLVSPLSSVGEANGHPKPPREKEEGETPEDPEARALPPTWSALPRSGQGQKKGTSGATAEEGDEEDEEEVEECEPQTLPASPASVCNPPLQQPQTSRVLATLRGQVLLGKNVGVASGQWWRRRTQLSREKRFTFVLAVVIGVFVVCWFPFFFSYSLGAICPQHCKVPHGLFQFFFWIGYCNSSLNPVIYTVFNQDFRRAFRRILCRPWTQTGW
T3 sequence (P22909 whole entry): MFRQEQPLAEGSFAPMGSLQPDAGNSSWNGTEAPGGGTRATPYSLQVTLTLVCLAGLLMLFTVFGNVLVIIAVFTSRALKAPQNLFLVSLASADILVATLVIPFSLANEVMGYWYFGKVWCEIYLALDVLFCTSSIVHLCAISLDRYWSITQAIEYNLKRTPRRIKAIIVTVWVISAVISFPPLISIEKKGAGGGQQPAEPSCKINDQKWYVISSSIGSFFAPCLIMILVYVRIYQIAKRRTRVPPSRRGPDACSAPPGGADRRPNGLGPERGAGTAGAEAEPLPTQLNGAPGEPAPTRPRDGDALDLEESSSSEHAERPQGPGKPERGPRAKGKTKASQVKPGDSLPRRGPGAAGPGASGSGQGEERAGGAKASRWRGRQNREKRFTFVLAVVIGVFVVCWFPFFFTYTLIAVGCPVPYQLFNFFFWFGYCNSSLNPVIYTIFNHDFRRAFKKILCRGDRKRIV
The experiment in a line: Agonistic activity against alpha alpha-2 adrenergic receptor in isolated, field -simulated vas deferens from rats. Format: functional.
For `Cc1ccc(N(CC2=NCCN2)C2CCCCC2)cc1`, the EC50 is greater than 1000 nM.
`CCN(CC1=NCCN1)c1ccc(C)cc1` returned an EC50 greater than 1000 nM.
In turn, `Oc1cccc(NCC2=NCCN2)c1` displayed a concentration for a half-maximal effect (EC50) of 74 nM.
Consider `Cc1ccc(N(CC2=NCCN2)c2ccccc2)cc1`, for which the 50% effective concentration (EC50) was greater than 1000 nM.
In the case of `Cc1ccc(NCC2=NCCN2)cc1`, the 50% effective concentration (EC50) was greater than 2000 nM.
For `Cc1ccc(N(C)CC2=NCCN2)cc1`, the EC50 is greater than 2000 nM.

A further assay concerns the target T3, Adrenergic receptor alpha-2. As to the kind of experiment: Agonistic activity against alpha-2 adrenergic receptor in isolated, field -simulated vas deferens from rats. Format: functional. An outline of the steps: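 Field-stimulated vas deferens from Sprague-Dawley rats (250-350 g), pretreated with prazosin (78 nM). α2 agonism scored as inhibition of stimulation-induced contractions. […] Agonist activity confirmed by complete reversal of the inhibition by rauwolscine (280 nM).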
The molecule `Clc1ccccc1NCC1=NCCN1` returned an EC50 of 53 nM.

The next assay deals with T1, Adrenergic receptor alpha-1. As to the kind of experiment: Agonist activity against alpha-1 adrenergic receptor from rat vas deferens. Format: functional.
For `Cc1ccc(N(CC2=NCCN2)C2CCCCC2)cc1`, the EC50 is greater than 1000 nM.
Consider `CCN(CC1=NCCN1)c1ccc(C)cc1`, for which the concentration giving a half-maximal response (EC50) worked out at 1600 nM.
The molecule `Oc1cccc(NCC2=NCCN2)c1` had an EC50 of 61 nM.
Regarding `Cc1ccc(N(CC2=NCCN2)c2ccccc2)cc1`, the EC50 is greater than 1000 nM.
`Cc1ccc(NCC2=NCCN2)cc1` registered a concentration giving a half-maximal response (EC50) of 340 nM.
As to `Cc1ccc(N(C)CC2=NCCN2)cc1`, the EC50 was found to be 300 nM.
Take `Clc1ccccc1NCC1=NCCN1`: the half-maximal effective concentration (EC50) is 50 nM.

In general, pA2 refers to a measure of antagonist potency on a negative log scale. A higher pA2 goes with a more potent antagonist. Broadly, the Ki is the dissociation constant of the complex between target and ligand, obtained from inhibition or displacement. Usually EC50 stands for the concentration that produces a half-maximal response. A low value points to a more potent agent.
